Columns and labels:
[1] = target: Human immunodeficiency virus type 1 reverse transcriptase (Human immunodeficiency virus 1, UniProt Q72547); assay: Inhibitory activity against HIV-1 Reverse transcriptase wild-type (RT wt)
Procedure, shortened: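 Recombinant HIV-1 RT (wild-type, M184V or M184I) was expressed in E. coli JM109 with 1 mM IPTG for 5 h, then purified on Q and SP columns to >90% purity. Assay used MS2 RNA/22A DNA primer in 50 mM Tris-HCl pH 7.8, 6 mM MgCl2, 150 mM KCl and 0.01% Triton X-100. Synthesis was distributive, with [3H]dATP as the only nucleotide, at 37 °C. Timed aliquots were spotted on DE81 and counted by scintillation. Ki came from the abscissa intercept of the Lineweaver–Burk replot. Ratio was Ki over dATP Km.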

[2] = target: Human immunodeficiency virus type 1 reverse transcriptase (Human immunodeficiency virus 1, UniProt Q72547, M184V); assay: Inhibitory activity against HIV-1 reverse transcriptase (RT M184V)
Procedure, shortened: (§1)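 Recombinant HIV-1 RT M184V or M184I was expressed in E. coli JM109 (1 mM IPTG, 5 h), purified over Q and SP columns to >90%. The template-primer was MS2 RNA/22A DNA in 50 mM Tris-HCl pH 7.8, 6 mM MgCl2, 150 mM KCl, 0.01% Triton X-100, with [3H]dATP as the sole nucleotide (distributive mode). Reactions were enzyme-started at 37 °C and sampled 4–5 times onto DE81 filters. Ki came from the abscissa intercept of the Lineweaver–Burk replot.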

[3] = target: Human immunodeficiency virus type 1 reverse transcriptase (Human immunodeficiency virus 1, UniProt Q72547, M184I); assay: Inhibitory activity against HIV-1 reverse transcriptase (RT M184I); procedure, shortened: as §1

Ki [1] | Structure (SMILES) | Ki [2] | Ki [3]
320 nM | Nc1ncnc2c1ncn2/C=C1/CC1COP(=O)(O)OP(=O)(O)OP(=O)(O)O (stereo not given) |  | 
10000 nM | Nc1ncnc2c1ncn2/C=C1\CC1COP(=O)(O)OP(=O)(O)OP(=O)(O)O (stereo not given) |  | 

Structure (SMILES) | Ki [1] | Ki [2] | Ki [3]
Nc1ncnc2c1ncn2[C@H]1CC[C@@H](COP(=O)(O)OP(=O)(O)OP(=O)(O)O)O1 [DDA-TRIPHOSPHATE] | 510 nM | 500 nM | 1200 nM

From ChEMBL document CHEMBL1145749, “Inhibition of human immunodeficiency virus reverse transcriptase by synadenol triphosphate and its E-isomer” (J Med Chem, 2003)
